Assay results: ChEMBL document CHEMBL1141865, “Discovery of 4-heteroarylbicyclo[2.2.2]octyltriazoles as potent and selective inhibitors of 11beta-HSD1: novel therapeutic agents for the treatment of metabolic syndrome” (Bioorg Med Chem Lett, 2005)

Key:
[1] = target: 11-beta-hydroxysteroid dehydrogenase 1 (Mus musculus, UniProt P50172); test: Inhibitory activity against mouse 11beta-HSD1
[2] = target: T1, 11-beta-hydroxysteroid dehydrogenase 1 (Homo sapiens, UniProt P28845); test: Inhibitory activity against human 11beta-HSD1
Target sequence in this assay (P28845 whole entry): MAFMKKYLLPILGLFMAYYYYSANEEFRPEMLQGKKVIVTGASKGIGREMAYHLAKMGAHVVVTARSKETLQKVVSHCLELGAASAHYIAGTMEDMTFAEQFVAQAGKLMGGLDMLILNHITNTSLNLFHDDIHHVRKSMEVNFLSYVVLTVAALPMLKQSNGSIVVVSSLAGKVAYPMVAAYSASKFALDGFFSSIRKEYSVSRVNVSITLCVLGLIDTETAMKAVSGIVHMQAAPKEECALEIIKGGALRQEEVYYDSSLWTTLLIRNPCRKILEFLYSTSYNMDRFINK

[3] = target: T2, 11-beta-hydroxysteroid dehydrogenase type 2 (Homo sapiens, UniProt P80365); test: Inhibitory activity against human 11beta-HSD2
T2 sequence (P80365 whole entry): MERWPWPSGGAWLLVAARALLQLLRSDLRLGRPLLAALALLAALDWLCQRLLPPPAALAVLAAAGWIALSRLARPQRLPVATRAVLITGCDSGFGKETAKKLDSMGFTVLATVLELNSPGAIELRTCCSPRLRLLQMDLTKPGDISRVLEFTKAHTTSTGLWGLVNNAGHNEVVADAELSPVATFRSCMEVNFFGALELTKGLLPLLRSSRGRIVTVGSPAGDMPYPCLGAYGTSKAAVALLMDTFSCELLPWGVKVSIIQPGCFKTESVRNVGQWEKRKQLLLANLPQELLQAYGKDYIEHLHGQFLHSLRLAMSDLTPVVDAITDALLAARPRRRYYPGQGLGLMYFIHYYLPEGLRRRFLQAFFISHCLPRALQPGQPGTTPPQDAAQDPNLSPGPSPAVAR

[4] = target: T3, 11-beta-hydroxysteroid dehydrogenase type 2 (Mus musculus, UniProt P51661); test: Inhibitory activity against mouse 11beta-HSD2
T3 sequence (P51661 whole entry): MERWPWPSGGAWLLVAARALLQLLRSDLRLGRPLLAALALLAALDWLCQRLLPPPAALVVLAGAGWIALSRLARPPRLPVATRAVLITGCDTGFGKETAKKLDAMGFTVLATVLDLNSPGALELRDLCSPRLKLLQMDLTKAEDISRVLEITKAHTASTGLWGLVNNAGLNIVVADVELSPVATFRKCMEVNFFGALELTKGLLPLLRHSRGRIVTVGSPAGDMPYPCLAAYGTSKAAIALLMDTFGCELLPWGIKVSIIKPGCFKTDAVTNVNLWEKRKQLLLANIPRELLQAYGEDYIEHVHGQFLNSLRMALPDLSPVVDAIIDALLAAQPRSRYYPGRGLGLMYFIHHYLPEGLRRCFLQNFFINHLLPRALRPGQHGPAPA

[5] = target: T4, 11-beta-hydroxysteroid dehydrogenase type 2 (Homo sapiens) (UniProt P80365); test: Inhibitory activity against human 11beta-HSD2 at 4 uM
T4 sequence (whole entry): T2 sequence (P80365 whole entry)

[6] = target: T1, 11-beta-hydroxysteroid dehydrogenase 1; test: In vivo inhibition of 11beta-HSD1 at 1 h (10 mg/kg, po) assessed by extent of cortisone to cortisol conversion; assay type: functional, organism-based
Method in brief: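 Oral dosing at 10 mg/kg, followed by exogenous [3H]cortisone as the 11β-HSD1 substrate. In vivo enzyme activity is read out as the extent of conversion to [3H]cortisol, reported as % inhibition.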
Target sequence in this assay (P28845 whole entry, looked up): as the sequence (P28845 whole entry) above

[7] = Oral bioavailability in mouse; assay type: ADME, organism-based; details: in vivo
[8] = species on record: Mus musculus; test: (§1) Plasma clearance in mouse; assay type: ADME, organism-based; details: in vivo
[9] = as §1; assay type: ADME, organism-based; details: plasma
[10] = Plasma clearance in rat; assay type: ADME, organism-based
[11] = plasma clearance in dog; assay type: ADME, organism-based, Canis lupus familiaris
[12] = Half life in mouse; assay type: ADME, organism-based; details: in vivo
[13] = Half life in rat; assay type: ADME, organism-based; details: in vivo
[14] = Half life in dog; assay type: ADME, organism-based, Canis lupus familiaris; details: in vivo
[15] = Oral bioavailability in rat; assay type: ADME, organism-based; details: in vivo
[16] = Oral bioavailability in dog; assay type: ADME, organism-based, Canis lupus familiaris; details: in vivo
[17] = species on record: Rattus norvegicus; test: AUC in rat; assay type: ADME, organism-based, Plasma; details: in vivo
[18] = species on record: Canis familiaris; test: AUC in dog; assay type: ADME, organism-based, Canis lupus familiaris, Plasma; details: in vivo
[19] = species on record: Mus musculus; test: AUC in mouse; assay type: ADME, organism-based, Plasma; details: in vivo

Sequence of 11-beta-hydroxysteroid dehydrogenase 1 (Mus musculus, UniProt P50172) (P50172 whole entry): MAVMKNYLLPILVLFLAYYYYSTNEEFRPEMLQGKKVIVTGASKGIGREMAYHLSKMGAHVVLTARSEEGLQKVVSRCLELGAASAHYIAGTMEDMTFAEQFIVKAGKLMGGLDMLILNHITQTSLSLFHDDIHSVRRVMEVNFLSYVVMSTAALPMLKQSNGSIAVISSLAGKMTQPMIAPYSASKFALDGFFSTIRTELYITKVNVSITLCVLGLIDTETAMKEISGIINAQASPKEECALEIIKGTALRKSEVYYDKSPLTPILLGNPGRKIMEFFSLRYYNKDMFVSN

Cn1c(-c2ccccc2OC(F)F)nnc1C12CCC(c3nc(-c4ccc(F)cc4)no3)(CC1)CC2
IC50 [1]: 5.2 nM

Cn1c(-c2ccccc2Cl)nnc1C12CCC(c3nc(-c4ccc(F)cc4)no3)(CC1)CC2
IC50 [1]: 3.2 nM

COc1ccc(-c2nnc(C34CCC(c5nc(-c6ccc(F)cc6)no5)(CC3)CC4)n2C)c(Cl)c1
IC50 [1]: 12 nM

Cn1c(-c2ccccc2C(F)(F)F)nnc1C12CCC(c3nc(-c4ccc(Cl)cc4)no3)(CC1)CC2
IC50 [1]: 2 nM

COC(=O)C12CCC(c3nnc4n3CCCCCC4)(CC1)CC2
IC50 [2]: 110 nM
IC50 [1]: 68 nM
IC50 [3]: > 4000 nM
IC50 [4]: > 4 µM

COc1cc(O)ccc1-c1nnc(C23CCC(c4nc(-c5ccc(F)cc5)no4)(CC2)CC3)n1C
IC50 [1]: 2.3 nM

Cn1c(-c2ccccc2C(F)(F)F)nnc1C12CCC(c3nc(-c4ccc(S(C)(=O)=O)cc4)no3)(CC1)CC2
IC50 [1]: 1.8 nM

Cn1c(-c2ccccc2C(F)(F)F)nnc1C12CCC(c3n[nH]c(-c4ccc(F)cc4)n3)(CC1)CC2
IC50 [1]: 1.6 nM

Clc1ccc(-c2noc(C34CCC(c5nnc6n5CCCCCC6)(CC3)CC4)n2)cc1
IC50 [1]: 17 nM
IC50 [4]: 4 µM

Cc1noc(C23CCC(c4nnc5n4CCCCCC5)(CC2)CC3)n1
IC50 [2]: 289 nM
IC50 [1]: 136 nM
IC50 [3]: > 4000 nM
IC50 [4]: > 4 µM

C1CCCn2c(nnc2C23CCC(c4nc(CC5CC5)no4)(CC2)CC3)CC1
inhibition [5]: 61%
IC50 [2]: 170 nM
IC50 [1]: < 3.9 nM
IC50 [4]: > 4 µM

Cn1c(-c2ccccc2S(C)(=O)=O)nnc1C12CCC(c3nc(-c4ccc(F)cc4)no3)(CC1)CC2
IC50 [1]: 29 nM

Cn1c(-c2ccccc2C(F)(F)F)nnc1C12CCC(c3nnc(-c4ccc(F)cc4)o3)(CC1)CC2
IC50 [1]: 5 nM

Cn1c(-c2ccccc2C(F)(F)F)nnc1C12CCC(c3nc(-c4ccc(=O)n(C)c4)no3)(CC1)CC2
IC50 [1]: 22 nM

CCCCCC12CCC(c3nnc4n3CCCCCC4)(CC1)CC2
inhibition [6]: 74%
bioavailability [7]: 6%
IC50 [2]: 5 nM
IC50 [1]: 3 nM
IC50 [3]: 183 nM
IC50 [4]: 2.1 µM
CL [8]: 14.1 mL/min/kg

Cn1c(-c2ccccc2C(F)(F)F)nnc1C12CCC(c3nc(-c4cccc(S(C)(=O)=O)c4)no3)(CC1)CC2
IC50 [1]: 9.5 nM

CCCCCC12CCC(c3nnc(-c4ccccc4C(F)(F)F)n3C)(CC1)CC2
inhibition [6]: 99%
bioavailability [7]: 21%
IC50 [2]: 2 nM
IC50 [1]: 3 nM
clearance [9]: 273 mL/min/kg

Cn1c(-c2ccccc2C(F)(F)F)nnc1C12CCC(c3nc(-c4ccc(C(O)C(F)(F)F)cc4)no3)(CC1)CC2 (stereo not given)
IC50 [1]: < 1 nM

Cn1c(-c2ccccc2C(F)(F)F)nnc1C12CCC(c3nc(-c4ccc(F)cc4)c[nH]3)(CC1)CC2
IC50 [1]: 2.4 nM

Cn1c(-c2ccccc2C(F)(F)F)nnc1C12CCC(c3noc(-c4ccc(F)cc4)n3)(CC1)CC2
IC50 [1]: < 1 nM

Cn1c(-c2ccccc2C(F)(F)F)nnc1C12CCC(c3nc(-c4ccc(F)cc4)no3)(CC1)CC2
clearance [10]: 5.39 mL/min/kg
clearance [11]: 3.51 mL/min/kg
half-life [12]: 1060 min
half-life [13]: 306 min
half-life [14]: 592 min
bioavailability [7]: 58%
bioavailability [15]: 83%
bioavailability [16]: 100%
IC50 [1]: 1.9 nM
AUC [17]: 6.2 uMh
AUC [18]: 9.55 uMh
clearance [9]: 5.88 mL/min/kg
AUC [19]: 5.7 uMh

Cn1c(-c2ccccc2C(F)(F)F)nnc1C12CCC(c3nc(-c4ccc(S(=O)(=O)C(F)(F)F)cc4)no3)(CC1)CC2
IC50 [1]: < 0.98 nM

COc1ccc(-c2noc(C34CCC(c5nnc(-c6ccccc6C(F)(F)F)n5C)(CC3)CC4)n2)cn1
IC50 [1]: 4.5 nM
